Test results taken from ChEMBL document CHEMBL3124843, “Synthesis, cytostatic, antimicrobial, and anti-HCV activity of 6-substituted 7-(het)aryl-7-deazapurine ribonucleosides” (J Med Chem, 2014).
Active and inactive are the calls of the source. No rule for the calls is given here.

Assays:
K562 [1] = experiment: Cytostatic activity against paclitaxel-resistant human K562 cells after 72 hrs by MTT assay; format: functional, cell-based; conditions: K562, 72 h
Procedure, shortened: (§1)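 IC50 is the concentration that cuts cell growth by 50%, read by quantitative metabolic MTT staining after a 3-day treatment. The resistant sublines were made by raising the concentration of the cytotoxic drug step by step. CEM-DNR-bulk (daunorubicin-selected) stably overexpresses mrp-1. K562-TAX (paclitaxel-selected) expresses only mdr-1. HCT116p53−/− carries null p53 alleles. BJ and MRC-5 are nonmalignant fibroblasts.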

BJ = experiment: Cytostatic activity against human BJ cells after 72 hrs by MTT assay; format: ADME, cell-based; procedure, shortened: as §1
Enterococcus faecalis = experiment: Antibacterial activity against Enterococcus faecalis CCM 4224 after 24 hrs; format: functional, organism-based
A549 = experiment: Cytostatic activity against human A549 cells after 72 hrs by MTT assay; format: functional, cell-based; conditions: A549, 72 h; procedure, shortened: as §1
CCRF-CEM = experiment: Cytostatic activity against human CCRF-CEM cells after 72 hrs by MTT assay; format: functional, cell-based; procedure, shortened: as §1
[2] = Cytostatic activity against human CEM-DNR-bulk cells after 72 hrs by MTT assay; format: functional, cell-based; procedure, shortened: as §1
Staphylococcus aureus [3] = experiment: Antibacterial activity against Staphylococcus aureus CCM 3953 after 24 hrs; format: functional, organism-based
[4] = Cytotoxicity against human HuH7 cells infected with Hepatitis C virus subtype 2a; format: cell-based, Huh-7
[5] = Cytotoxicity against human HuH7 cells infected with Hepatitis C virus subtype 1b; format: cell-based, Huh-7
HepG2 = experiment: Antiproliferative activity against human HepG2 cells after 72 hrs by XTT assay; format: functional, cell-based; conditions: HepG2, 72 h
HCT-116 [6] = experiment: Cytostatic activity against p53-deficient human HCT116 cells after 72 hrs by MTT assay; format: functional, cell-based; conditions: HCT-116, 72 h; procedure, shortened: as §1
Pichia kudriavzevii = experiment: Antifungal activity against Candida crusei after 48 hrs; format: functional, organism-based
Hepatitis C virus [7] = experiment: Antiviral activity against Hepatitis C virus subtype 1b infected in human HuH7 cells; format: functional, organism-based, Hepacivirus hominis; conditions: genotype 1b, Huh-7
Escherichia coli [8] = experiment: Antibacterial activity against multi-resistant Escherichia coli C/16702 after 24 hrs; format: functional, organism-based
MRC5 = experiment: Cytostatic activity against human MRC5 cells after 72 hrs by MTT assay; format: ADME, cell-based; conditions: MRC5, 72 h; procedure, shortened: as §1
Staphylococcus aureus [9] = experiment: Antibacterial activity against methicillin-resistant Staphylococcus aureus MRSA 4591 after 24 hrs; format: functional, organism-based
K562 [10] = experiment: Cytostatic activity against human K562 cells after 72 hrs by MTT assay; format: functional, cell-based; conditions: K562, 72 h; procedure, shortened: as §1
HCT-116 [11] = experiment: Cytostatic activity against human HCT116 cells after 72 hrs by MTT assay; format: functional, cell-based; conditions: HCT-116, 72 h; procedure, shortened: as §1
Escherichia coli [12] = experiment: Antibacterial activity against Escherichia coli CCM 3954 after 24 hrs; format: functional, organism-based
Candida parapsilosis = experiment: Antifungal activity against Candida parapsilosis after 48 hrs; format: functional, organism-based
Pseudomonas aeruginosa [13] = experiment: Antibacterial activity against multi-resistant Pseudomonas aeruginosa A/16575 after 24 hrs; format: functional, organism-based
[14] = Antiproliferative activity against human HeLaS3 cells after 72 hrs by XTT assay; format: functional, cell-based; conditions: HeLa S3, 72 h
Procedure, shortened: (§2)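 Antiproliferative test on HL-60 promyelocytic leukemia and HeLa S3 cervical carcinoma cells growing in liquid suspension.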

HL-60 = experiment: Antiproliferative activity against human HL60 cells after 72 hrs by XTT assay; format: functional, cell-based; conditions: HL-60, 72 h; procedure, shortened: as §2
[15] = tested on: Staphylococcus haemolyticus; experiment: Antibacterial activity against methicillin-resistant Staphylococcus haemolyticus A/16568 after 24 hrs; format: functional, organism-based
Hepatitis C virus [16] = experiment: Antiviral activity against Hepatitis C virus subtype 2a infected in human HuH7 cells; format: functional, organism-based, Hepacivirus hominis; conditions: genotype 2a, Huh-7
Candida tropicalis = experiment: Antifungal activity against Candida tropicalis after 48 hrs; format: functional, organism-based
Candida albicans = experiment: Antifungal activity against Candida albicans after 48 hrs; format: functional, organism-based
Pseudomonas aeruginosa [17] = experiment: Antibacterial activity against Pseudomonas aeruginosa CCM 3955 after 24 hrs; format: functional, organism-based

Compound	IC50 (K562 [1])	IC50 (BJ)	Activity (Enterococcus faecalis)	IC50 (A549)	IC50 (CCRF-CEM)	IC50 [2]	Activity (Staphylococcus aureus [3])	CC50 [4]	CC50 [5]	IC50 (HepG2)	IC50 (HCT-116 [6])	Activity (Pichia kudriavzevii)	EC50 (Hepatitis C virus [7])	Activity (Escherichia coli [8])	IC50 (MRC5)	Activity (Staphylococcus aureus [9])	IC50 (K562 [10])	IC50 (HCT-116 [11])	Activity (Escherichia coli [12])	Activity (Candida parapsilosis)	further results
CNc1ncnc2c1ccn2[C@@H]1O[C@H](CO)[C@@H](O)[C@H]1O	0.92 µM	91.4 µM	inactive	> 20 µM	> 20 µM	4.89 µM	inactive	> 44 µM	> 44 µM	> 20 µM	> 20 µM	inactive	0.82 µM	inactive	97.8 µM	inactive	> 20 µM	> 20 µM	inactive	inactive	Activity (Pseudomonas aeruginosa [13]): inactive; IC50 [14]: > 20 µM; IC50 (HL-60): 12.8 µM; Activity [15]: inactive; EC50 (Hepatitis C virus [16]): > 44 µM; Activity (Candida tropicalis): inactive; Activity (Candida albicans): inactive; Activity (Pseudomonas aeruginosa [17]): inactive
CN(C)c1ncnc2c1c(-c1ccoc1)cn2[C@@H]1O[C@H](CO)[C@@H](O)[C@H]1O	14.9 µM	99.2 µM	inactive	> 20 µM	13.3 µM	> 20 µM	inactive	> 44 µM	> 44 µM	12.5 µM	> 20 µM	inactive	7.88 µM	inactive	> 100 µM	inactive	1.54 µM	> 20 µM	inactive	inactive	Activity (Pseudomonas aeruginosa [13]): inactive; IC50 [14]: 9.06 µM; IC50 (HL-60): 1.16 µM; Activity [15]: inactive; EC50 (Hepatitis C virus [16]): > 44 µM; Activity (Candida tropicalis): inactive; Activity (Candida albicans): inactive; Activity (Pseudomonas aeruginosa [17]): inactive
COc1ncnc2c1c(-c1ccccc1)cn2[C@@H]1O[C@H](CO)[C@@H](O)[C@H]1O	> 20 µM	> 100 µM	inactive	> 20 µM	> 20 µM	> 20 µM	inactive	> 44 µM	> 44 µM	> 20 µM	> 20 µM	inactive	21 µM	inactive	> 100 µM	inactive	> 20 µM	> 20 µM	inactive	inactive	Activity (Pseudomonas aeruginosa [13]): inactive; IC50 [14]: > 20 µM; IC50 (HL-60): > 20 µM; Activity [15]: inactive; EC50 (Hepatitis C virus [16]): > 44 µM; Activity (Candida tropicalis): inactive; Activity (Candida albicans): inactive; Activity (Pseudomonas aeruginosa [17]): inactive
Cc1ncnc2c1ccn2[C@@H]1O[C@H](CO)[C@@H](O)[C@H]1O	0.05 µM	0.07 µM	inactive	0.03 µM	0.01 µM	0.05 µM	inactive	0.12 µM	0.23 µM	0.06 µM	0.06 µM	inactive	0.02 µM	inactive	0.09 µM	inactive	0.01 µM	0.03 µM	inactive	inactive	Activity (Pseudomonas aeruginosa [13]): inactive; IC50 [14]: 0.02 µM; IC50 (HL-60): 0.02 µM; Activity [15]: inactive; EC50 (Hepatitis C virus [16]): 0.02 µM; Activity (Candida tropicalis): inactive; Activity (Candida albicans): inactive; Activity (Pseudomonas aeruginosa [17]): inactive
